High-throughput results as filed in PubChem BioAssay.
KDM4C inh = inhibitors of GASC-1 (KDM4C) histone demethylase, primary screen, biochemical, single concentration HTS; Lysine-specific demethylase 4C (Homo sapiens), Q9H3R0; GST-KDM4C 2-372, H3K9me3 peptide, LANCE TR-FRET; inhibition, % at 12.5 µM; 96,000 tested, 0.15% active;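 active = mean replicate inhibition above about 25%, with at least 55% of replicates also reaching it, limit read from the data, passing the limit was not always enough; inconclusive = only one of those two conditions met; inactive = neither condition met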
Target sequence (Q9H3R0 2-372 limits assumed): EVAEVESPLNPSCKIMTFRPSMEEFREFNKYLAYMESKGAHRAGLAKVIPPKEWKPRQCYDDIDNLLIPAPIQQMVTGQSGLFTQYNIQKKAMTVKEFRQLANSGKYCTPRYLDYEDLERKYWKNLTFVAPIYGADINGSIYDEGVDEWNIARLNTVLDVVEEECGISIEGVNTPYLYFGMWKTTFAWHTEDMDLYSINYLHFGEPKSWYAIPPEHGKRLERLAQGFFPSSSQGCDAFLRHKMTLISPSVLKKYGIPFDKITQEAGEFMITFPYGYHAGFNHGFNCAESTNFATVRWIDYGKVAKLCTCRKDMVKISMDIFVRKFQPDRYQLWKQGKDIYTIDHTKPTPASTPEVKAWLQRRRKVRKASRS
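reagent = H3K9me3 peptide substrate, Fe(II), 2-oxoglutarate | system = GST-tagged GASC-1 (JMJD2C) catalytic fragment, aa 2-372 | amount = enzyme final amount 10 nM | read-out = Fall in 671/618 emission ratio as inhibition | medium = HEPES buffer, pH 7.5, plus ascorbate | schedule = 30 min reaction, 60 min detection, RT | measured by = LANCE TR-FRET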
IDH1 R132H inh = inhibitors of IDH1 R132H reductase, primary screen, biochemical, plate reader, single point; Isocitrate dehydrogenase [NADP] cytoplasmic (Homo sapiens), O75874; diaphorase/resazurin fluorescence, 60 min; inhibition, % at 10 µM; 70,000 tested, 0.18% active; AID 624101, 2012; in the data active = inhibition above about 34%; inconclusive = no clear call, values can overlap the other calls; inactive = below about 11%;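 note: 0% = DMSO and 100% = no enzyme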
T cruzi growth-1 = T. cruzi intracellular proliferation inhibitors, primary screen, cell-based, beta-gal Tulahuen parasites, NIH3T3 host, luminescence | T. cruzi beta-gal in NIH3T3, GalScreen luminescence, 90 h | AID 624255, 2012 | 77,000 tested, 5.9% active | inhibition, % at 8.34 µM;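 active = mean inhibition above about 93%, with at least 55% of replicates each passing it, limit read from the data, passing the limit was not always enough; inconclusive = only one of those two conditions holds; inactive = neither condition holds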
T cruzi growth-2 = T. cruzi intracellular proliferation inhibitors, confirmation, cell-based, NIH3T3 host, beta-gal parasite, luminescence, cherry-pick. shares compounds with T cruzi growth-1. T. cruzi beta-gal in NIH3T3, GalScreen luminescence, 90 h. inhibition, % at 8.35 µM. 5,600 tested, 72% active. AID 651739, 2012;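 active = mean replicate inhibition above about 95% and at least 55% of replicates individually reaching it, limit read from the data; inconclusive = only one of the two criteria is met; inactive = neither criterion is met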
T cruzi growth-3 = inhibitors of intracellular T. cruzi replication, confirmation, NIH3T3 host cells, beta-gal parasites, cherry-pick, set 2. shares compounds with T cruzi growth-1. T. cruzi beta-gal in NIH3T3, GalScreen luminescence, 90 h. inhibition, % at 2.09 µM. 5,600 tested, 21% active. AID 651740, 2012;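 active = mean inhibition above about 95%, with at least 55% of replicates also reaching it, limit read from the data; inconclusive = meets just one of the two conditions; inactive = meets neither condition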;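 note: plate controls were neutral control median for no effect and positive control median for full effect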
3T3 cytotox = cytotoxicity in mouse NIH/3T3 fibroblasts, confirmation, cytotoxicity control for T. cruzi proliferation inhibitor project, cell-based, cherry-pick, single point; shares compounds with T cruzi growth-1; NIH/3T3 viability, CellTiter-Glo ATP luminescence, 90 h; cytotoxicity (signal decrease), % at 8.35 µM; 5,600 tested, 14% active; AID 651742, 2012;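 active = mean signal decrease across replicates above about 35% based on untreated-well scatter, with enough replicates individually passing, limit read from the data; inconclusive = no rule stated though some were filed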;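 note: 0% = median of neutral control wells and 100% = median of positive control wells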
3T3 cytotox 2 = NIH/3T3 fibroblast cytotoxicity, confirmation, cytotoxicity control, cell-based, cherry-pick, single point, set 2. NIH/3T3 viability, CellTiter-Glo ATP luminescence, 90 h. shares compounds with T cruzi growth-1. AID 651744, 2012. inhibition, % at 24.9 µM. 5,600 tested, 56% active;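 active = mean loss of cell viability signal at or above a set limit, and enough replicates individually reaching it; inconclusive = meets only the mean limit or only the replicate share; inactive = meets neither condition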;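 note: 0% = median of neutral control wells and 100% = median of positive control wells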
* hit, by the source's call; ? = inconclusive; nt = not tested or not shown. This is one part of a sample in which hits are shown more often than they occur.

SMILES	KDM4C inh	IDH1 R132H inh	T cruzi growth-1	T cruzi growth-2	T cruzi growth-3	3T3 cytotox	3T3 cytotox 2
CCCC#Cc1ccc2c(c1)O[C@H](CN(C)C(=O)c1ccncc1)[C@@H](C)CN([C@@H](C)CO)S2(=O)=O	-3	7	80	nt	nt	nt	nt
COc1ccc(C#Cc2ccc3c(c2)O[C@H](CN(C)S(=O)(=O)c2ccccc2F)[C@H](C)CN([C@@H](C)CO)S3(=O)=O)cc1	-7	0	nt	nt	nt	nt	nt
C[C@@H]1CN([C@@H](C)CO)C(=O)Cc2cc(NC(=O)c3ccncc3)ccc2O[C@H]1CN(C)Cc1ccc(-c2ccccc2)cc1	-2	1	109*	104*	111*	28	103*
CC(C)CC#Cc1ccc2c(c1)O[C@@H](CN(C)C(=O)Cc1cccnc1)[C@@H](C)CN([C@H](C)CO)S2(=O)=O	-1	0	nt	nt	nt	nt	nt
CC(C)(C)n1nc(-c2cccc3ccccc23)c2c(N)ncnc21	nt	1	nt	nt	nt	nt	nt
C[C@H](CO)N1C[C@H](C)[C@@H](CN(C)C(=O)CC2CC2)Oc2cc(C#CCN(C)C)ccc2S1(=O)=O	0	0	96*	98*	90	-6	12
CN(C)C(=O)c1cccc(-c2ccc([C@@H]3[C@H](CO)N4CCCCN(C(=O)C5CCC5)C[C@@H]34)cc2)c1	-1	nt	104*	81	42	-8	23
CC(C)(O)CCC(=O)C(C)(O)C1C(O)CC2(C)C3CC=C4C(CC(O)C(OC5OC(CO)C(O)C(O)C5O)C4(C)C)C3(C)C(=O)CC12C (configuration not stated)	nt	-1	nt	nt	nt	nt	nt
C[C@@H]1CN([C@@H](C)CO)S(=O)(=O)c2ccc(C#CC3CC3)cc2O[C@@H]1CN(C)C(=O)C1CCC1	1	nt	66	nt	nt	nt	nt
O=C(COc1ccccc1C(=O)O)Nc1ccccc1	nt	0	nt	nt	nt	nt	nt
Cc1ccc(S(=O)(=O)Nc2ccc3c(c2)C(=O)N([C@H](C)CO)C[C@H](C)[C@H](CN(C)C(=O)Nc2ccc(F)cc2)OCCCC[C@@H](C)O3)cc1	0	1	21	nt	nt	nt	nt
C[C@H](CO)N1C[C@H](C)[C@@H](CN(C)Cc2ccccc2F)Oc2cc(C3=CCCC3)ccc2S1(=O)=O	5	1	?	97*	52	-7	105*
C[C@H](CO)N1C[C@H](C)[C@H](CN(C)Cc2ccc(C(F)(F)F)cc2)Oc2ccc(NC(=O)Cc3cn(C)c4ccccc34)cc2C1=O	-1	-2	101	nt	nt	nt	nt
C[C@@H]1CN([C@@H](C)CO)C(=O)c2cc(NS(=O)(=O)c3ccc(Cl)cc3)ccc2O[C@@H](C)CCCCO[C@@H]1CN(C)C(=O)Nc1ccccc1	0	-1	100*	98*	-2	13	24*
C[C@@H]1CN([C@@H](C)CO)S(=O)(=O)c2ccc(C#CCN(C)C)cc2O[C@H]1CN(C)C(=O)C1CCC1	2	nt	104*	108*	99*	-18	11
C[C@H](CO)N1C[C@H](C)[C@@H](CN(C)C(=O)Nc2cc(F)ccc2F)Oc2cc(C#CC3CCCC3)ccc2S1(=O)=O	nt	2	nt	nt	nt	nt	nt
Cc1noc(C)c1S(=O)(=O)N(C)C[C@H]1OCCCC[C@H](C)Oc2ccc(NC(=O)Nc3ccccc3)cc2C(=O)N([C@H](C)CO)C[C@@H]1C	-2	nt	nt	nt	nt	nt	nt
CC(C)CC#Cc1ccc2c(c1)O[C@H](CN(C)Cc1ccncc1)[C@H](C)CN([C@@H](C)CO)S2(=O)=O	0	4	?	95*	88	49*	97*
C[C@@H]1CN([C@@H](C)CO)C(=O)c2cc(NC(=O)Nc3ccc4c(c3)OCO4)ccc2O[C@@H](C)CCCCO[C@H]1CN(C)Cc1ccc2c(c1)OCO2	1	nt	95	nt	nt	nt	nt
O=C(CSc1nnnn1-c1ccccc1)Nc1ccc(Oc2ccccc2)cc1	nt	0	nt	nt	nt	nt	nt
OC[C@H]1[C@@H](c2ccc(C#Cc3ccccc3F)cc2)[C@@H]2CN(CC3CCOCC3)CCCCN12	1	nt	85	nt	nt	nt	nt
O=C(COc1cccc(NC(=O)c2ccc([N+](=O)[O-])cc2)c1)c1ccc(F)cc1	nt	0	nt	nt	nt	nt	nt
C/C=C/c1ccc2c(c1)O[C@@H](CN(C)Cc1ccc(F)cc1)[C@H](C)CN([C@H](C)CO)S2(=O)=O	0	0	119*	98*	110*	52*	105*
O=C(Nc1ccc(Cl)cc1)N[C@@H]1CC[C@H](CCn2cc(-c3ccccc3F)nn2)O[C@H]1CO	-1	0	25	nt	nt	nt	nt
COC(=O)C1C(=O)c2c([nH]c(C(=O)OC(C)C)c2C)CC1C (configuration not stated)	nt	0	nt	nt	nt	nt	nt
SMILES	KDM4C inh	IDH1 R132H inh	T cruzi growth-1	T cruzi growth-2	T cruzi growth-3	3T3 cytotox	3T3 cytotox 2
CC(/C=C/C(=O)NO)=C\c1ccccc1OCc1cn(C[C@@H]2CCCN2S(=O)(=O)c2ccc(C)cc2)nn1	nt	0	nt	nt	nt	nt	nt
Cc1ccc(S(=O)(=O)Nc2ccc3c(c2)C(=O)N([C@@H](C)CO)C[C@@H](C)[C@H](CN(C)S(=O)(=O)c2ccc(C)cc2)OCCCC[C@H](C)O3)cc1	-3	nt	?	106*	69	6	58*
CC(C)(C)[S@@](=O)N1Cc2cc(C(=O)NCc3ccccc3F)nc(-c3cccc(-c4cccnc4)c3)c2[C@H]1CCO	-1	0	72	nt	nt	nt	nt
C[C@@H]1CN([C@H](C)CO)S(=O)(=O)c2ccc(-c3ccncc3)cc2O[C@H]1CN(C)C(=O)c1ccc2c(c1)OCO2	2	0	105*	101*	91	29	44*
O=C(Nc1cccc(F)c1)N1CCCCN2[C@H](CO)[C@@H](c3ccc(-c4ccccc4F)cc3)[C@H]2C1	0	nt	108*	89	107*	75*	105*
O=C(O)[C@H]1[C@H](CO)[C@H]2Cn3c(ccc(/C=C/c4ccccc4)c3=O)[C@H]2N1C(=O)c1cnccn1	-3	nt	7	nt	nt	nt	nt
COCC(=O)N1CCCCN2[C@H](CO)[C@H](c3ccc(-c4ccc(OC)cc4)cc3)[C@@H]2C1	1	nt	103*	76	11	22	32*
Cc1ccc2nc(SCc3nc4ccccc4n3C)[nH]c2c1	nt	0	nt	nt	nt	nt	nt
COc1ccc(/C=N/NC(=O)c2ccccn2)cc1OC	nt	0	nt	nt	nt	nt	nt
O=C(c1ccc(F)cc1)N1CCCCN2[C@H](CO)[C@H](c3ccc(C#CC4(O)CCCC4)cc3)[C@H]2C1	0	nt	106*	72	16	-2	1
